From ChEMBL document CHEMBL3352374, “Discovery of novel Bcr-Abl inhibitors targeting myristoyl pocket and ATP site” (Bioorg Med Chem, 2014) come the findings set out here.

For one assay, the system named is K562. In words: Antiproliferative activity against Bcr/Abl positive human K562 cells after 48 hrs by MTT method. The following applies: K562, 48 h. It counts as functional, cell-based. An outline of the steps:
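Bcr–Abl positive K562 cells in exponential growth plated at 1 × 10⁴ cells/well and incubated 24 h at 37 °C. Compounds then added at various concentrations for 48 h. MTT (5 mg/mL) added for 4 h at 37 °C, supernatant discarded, formazan dissolved in DMSO. Absorbance read at 570 nm.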

Another assay deals with Bcr/Abl fusion protein (Homo sapiens, UniProt P00519). The assay is described as follows: Inhibition of BCR/ABL (unknown origin) after 40 mins by ADP-Glo kinase assay. It counts as protein assay. (In general: In ADP-Glo the light output rises with the ADP produced.)

Broadly, the IC50 is the concentration that gives 50% inhibition.

Sequence of Bcr/Abl fusion protein (P00519 whole entry, the tested form may be a part): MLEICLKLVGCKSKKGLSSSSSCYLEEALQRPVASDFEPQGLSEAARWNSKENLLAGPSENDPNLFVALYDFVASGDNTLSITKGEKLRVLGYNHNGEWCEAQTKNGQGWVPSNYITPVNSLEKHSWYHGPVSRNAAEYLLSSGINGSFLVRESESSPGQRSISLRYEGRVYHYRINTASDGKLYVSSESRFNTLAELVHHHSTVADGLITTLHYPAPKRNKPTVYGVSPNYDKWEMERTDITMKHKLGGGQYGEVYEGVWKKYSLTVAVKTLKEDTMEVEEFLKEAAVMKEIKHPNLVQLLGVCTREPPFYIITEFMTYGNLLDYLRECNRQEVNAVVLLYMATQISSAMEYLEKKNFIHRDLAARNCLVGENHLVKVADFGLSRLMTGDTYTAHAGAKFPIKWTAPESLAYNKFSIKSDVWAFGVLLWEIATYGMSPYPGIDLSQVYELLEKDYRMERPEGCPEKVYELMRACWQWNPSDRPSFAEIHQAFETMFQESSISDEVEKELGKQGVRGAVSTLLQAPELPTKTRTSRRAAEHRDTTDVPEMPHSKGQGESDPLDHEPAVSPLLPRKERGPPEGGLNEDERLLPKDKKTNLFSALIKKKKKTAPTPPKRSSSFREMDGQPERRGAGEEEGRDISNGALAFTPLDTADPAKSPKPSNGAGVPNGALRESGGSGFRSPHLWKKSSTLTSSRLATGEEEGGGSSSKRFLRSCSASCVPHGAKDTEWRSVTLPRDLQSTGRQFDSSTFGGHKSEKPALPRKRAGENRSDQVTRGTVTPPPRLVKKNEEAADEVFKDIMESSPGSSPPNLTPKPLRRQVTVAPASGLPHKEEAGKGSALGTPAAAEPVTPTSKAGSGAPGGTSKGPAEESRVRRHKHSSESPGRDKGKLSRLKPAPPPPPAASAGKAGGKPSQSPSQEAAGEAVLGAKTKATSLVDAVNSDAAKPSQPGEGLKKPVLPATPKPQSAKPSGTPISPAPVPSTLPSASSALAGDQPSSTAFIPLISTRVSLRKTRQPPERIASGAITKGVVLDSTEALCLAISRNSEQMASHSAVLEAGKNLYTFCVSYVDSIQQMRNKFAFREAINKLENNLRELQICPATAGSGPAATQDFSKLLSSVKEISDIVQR
Sequence of Bcr/Abl fusion protein (P11274 whole entry, further chain, the tested form may be a part): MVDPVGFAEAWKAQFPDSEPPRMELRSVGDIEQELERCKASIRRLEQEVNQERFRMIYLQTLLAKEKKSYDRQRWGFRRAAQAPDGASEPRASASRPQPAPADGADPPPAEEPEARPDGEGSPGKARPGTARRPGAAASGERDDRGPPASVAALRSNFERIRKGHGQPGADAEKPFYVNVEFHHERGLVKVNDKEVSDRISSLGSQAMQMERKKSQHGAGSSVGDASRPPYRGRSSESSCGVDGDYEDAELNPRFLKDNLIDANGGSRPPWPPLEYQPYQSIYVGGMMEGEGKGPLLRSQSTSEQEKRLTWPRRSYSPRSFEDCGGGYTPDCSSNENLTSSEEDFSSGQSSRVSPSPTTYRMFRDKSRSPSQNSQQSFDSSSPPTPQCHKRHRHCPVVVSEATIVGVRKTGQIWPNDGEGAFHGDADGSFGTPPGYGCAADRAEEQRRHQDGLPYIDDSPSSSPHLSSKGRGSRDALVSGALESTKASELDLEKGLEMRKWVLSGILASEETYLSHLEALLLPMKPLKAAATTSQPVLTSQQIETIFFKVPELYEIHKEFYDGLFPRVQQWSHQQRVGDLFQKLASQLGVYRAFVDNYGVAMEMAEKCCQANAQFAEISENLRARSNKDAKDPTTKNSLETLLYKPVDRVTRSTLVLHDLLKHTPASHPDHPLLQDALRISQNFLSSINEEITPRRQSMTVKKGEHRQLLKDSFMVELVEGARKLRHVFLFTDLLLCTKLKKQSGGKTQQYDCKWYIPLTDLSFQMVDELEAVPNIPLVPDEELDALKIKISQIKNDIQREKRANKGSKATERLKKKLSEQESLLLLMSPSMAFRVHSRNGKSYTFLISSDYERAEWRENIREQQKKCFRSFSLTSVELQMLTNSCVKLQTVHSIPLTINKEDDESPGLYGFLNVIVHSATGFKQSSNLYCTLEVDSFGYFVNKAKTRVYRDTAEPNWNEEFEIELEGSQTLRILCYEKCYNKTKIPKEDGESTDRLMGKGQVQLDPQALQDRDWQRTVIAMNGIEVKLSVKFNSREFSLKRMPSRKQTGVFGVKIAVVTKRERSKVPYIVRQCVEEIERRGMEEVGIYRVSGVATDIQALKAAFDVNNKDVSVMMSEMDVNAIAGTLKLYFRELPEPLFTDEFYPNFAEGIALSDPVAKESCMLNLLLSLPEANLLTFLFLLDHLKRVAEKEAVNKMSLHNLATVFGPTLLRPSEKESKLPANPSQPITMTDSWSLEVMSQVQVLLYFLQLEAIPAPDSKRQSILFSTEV

In turn, `O=C(c1ccc(-c2cc(Nc3ccc(Br)cc3)ncn2)cc1)N1CCN(C(=O)c2ccccc2F)CC1` displayed an IC50 with K562 of 306 µM. For `COc1cccc(Nc2cc(-c3ccc(C(=O)N4CCN(C(=O)c5cccc(C(F)(F)F)c5)CC4)cc3)ncn2)c1`, the IC50 amounted to 106 µM in the assay on K562 and 13.5 µM at Bcr/Abl fusion protein.

Consider `O=C(c1ccc(-c2cc(Nc3cc(C(F)(F)F)cc(C(F)(F)F)c3)ncn2)cc1)N1CCN(C(=O)c2ccccc2F)CC1`, for which the figures for the IC50 in the assay with K562 and against Bcr/Abl fusion protein were 60.4 µM and 0.13 µM, respectively.

In the case of `CC(C)(C)c1ccc(Nc2cc(-c3ccc(C(=O)N4CCN(C(=O)c5ccccc5F)CC4)cc3)ncn2)cc1`, the IC50 with K562 was above 500 µM; against Bcr/Abl fusion protein, 354 µM. The corresponding values for `O=C(c1ccc(-c2cc(Nc3ccc(C(F)(F)F)cc3)ncn2)cc1)N1CCN(C(=O)c2ccccc2F)CC1` are 283 µM and 78.6 µM. As to `Cc1ccc(Nc2cc(-c3ccc(C(=O)N4CCN(C(=O)c5ccccc5F)CC4)cc3)ncn2)cc1`, in the assay with K562, the IC50 is above 500 µM. With `O=C(c1ccc(-c2cc(Nc3ccc(F)cc3)ncn2)cc1)N1CCN(C(=O)c2cccc(C(F)(F)F)c2)CC1`, the results for the IC50 in the assay on K562 and at Bcr/Abl fusion protein were 86.9 µM and 1.44 µM, respectively. For the compound `O=C(c1ccc(-c2cc(Nc3ccc(Cl)c(Cl)c3)ncn2)cc1)N1CCN(C(=O)c2ccccc2F)CC1`, the IC50 in the assay on K562 and against Bcr/Abl fusion protein was above 500 µM in each case. Turning to `O=C(c1ccc(-c2cc(Nc3ccc(Cl)cc3Cl)ncn2)cc1)N1CCN(C(=O)c2cccc(C(F)(F)F)c2)CC1`, the IC50 in the assay with K562 is 562 µM; against Bcr/Abl fusion protein it was 266 µM. Regarding `CC(=O)c1cccc(Nc2cc(-c3ccc(C(=O)N4CCN(C(=O)c5ccccc5F)CC4)cc3)ncn2)c1`, the IC50 at Bcr/Abl fusion protein worked out at 0.385 µM. With `O=C(c1ccc(-c2cc(Nc3cccc(F)c3)ncn2)cc1)N1CCN(C(=O)c2ccccc2Cl)CC1`, at Bcr/Abl fusion protein, inhibition was half-maximal at 6.06 µM (IC50). The same measure, in the same setting: in the case of `CC(C)(C)c1ccc(Nc2cc(-c3ccc(C(=O)N4CCN(C(=O)c5ccccc5Cl)CC4)cc3)ncn2)cc1` it was above 500 µM.

Take `O=C(c1ccc(-c2cc(Nc3cccc(C(F)(F)F)c3)ncn2)cc1)N1CCN(C(=O)c2cccc(C(F)(F)F)c2)CC1`: the IC50 in the assay on K562 is 25.9 µM; against Bcr/Abl fusion protein, 0.563 µM. Consider `CC(C)c1cccc(Nc2cc(-c3ccc(C(=O)N4CCN(C(=O)c5ccccc5F)CC4)cc3)ncn2)c1`, for which the IC50 in the assay with K562 and against Bcr/Abl fusion protein was above 500 µM in each case. For the compound `O=C(c1ccc(-c2cc(Nc3cccc(C(F)(F)F)c3)ncn2)cc1)N1CCN(C(=O)c2ccccc2F)CC1`, 0.872 µM corresponded to half-maximal inhibition at Bcr/Abl fusion protein (IC50). As to `O=C(c1ccc(-c2cc(Nc3ccc(Cl)cc3Cl)ncn2)cc1)N1CCN(C(=O)c2ccccc2F)CC1`, the IC50 with K562 and on Bcr/Abl fusion protein was above 500 µM throughout.

As for `O=C(c1ccc(-c2cc(Nc3ccccc3Cl)ncn2)cc1)N1CCN(C(=O)c2ccccc2Cl)CC1`, the IC50 was 21.4 µM in the assay on K562 and 0.07 µM at Bcr/Abl fusion protein. On Bcr/Abl fusion protein, `O=C(c1ccc(-c2cc(Nc3cccc(Cl)c3)ncn2)cc1)N1CCN(C(=O)c2ccccc2F)CC1` returned an IC50 of 91.8 µM. Still for that read-out and setting: in the case of `COc1cccc(Nc2cc(-c3ccc(C(=O)N4CCN(C(=O)c5ccccc5F)CC4)cc3)ncn2)c1` it was 16.1 µM. On to `Cc1ccc(NC(=O)c2ccc(CN3CCN(C)CC3)cc2)cc1Nc1nccc(-c2cccnc2)n1` [IMATINIB], for which the IC50 in the assay on K562 stood at 4.12 µM. In the case of `O=C(c1ccc(-c2cc(Nc3ccccc3F)ncn2)cc1)N1CCN(C(=O)c2ccccc2F)CC1`, the IC50 in the assay on K562 was 14.5 µM; on Bcr/Abl fusion protein, 0.05 µM. In the case of `O=C(c1ccc(-c2cc(Nc3ccccc3Cl)ncn2)cc1)N1CCN(C(=O)c2ccccc2F)CC1`, the IC50 was found to be 80.7 µM in the assay with K562 and 141 µM at Bcr/Abl fusion protein. In the case of `COc1cccc(Nc2cc(-c3ccc(C(=O)N4CCN(C(=O)c5ccccc5Cl)CC4)cc3)ncn2)c1`, the IC50 in the assay on K562 worked out at 102 µM. For `O=C(c1ccc(-c2cc(Nc3ccc(F)c(F)c3)ncn2)cc1)N1CCN(C(=O)c2ccccc2F)CC1`, the IC50 with K562 and against Bcr/Abl fusion protein was above 500 µM in each case. As for `Cc1ccc(Nc2cc(-c3ccc(C(=O)N4CCN(C(=O)c5ccccc5F)CC4)cc3)ncn2)cc1Cl`, the IC50 in the assay on K562 and on Bcr/Abl fusion protein was above 500 µM in each case.

As to `O=C(c1ccc(-c2cc(Nc3ccc(F)cc3)ncn2)cc1)N1CCN(C(=O)c2ccccc2F)CC1`, the IC50 amounted to 363 µM with K562 and 277 µM at Bcr/Abl fusion protein. The corresponding values for `O=C(c1ccc(-c2cc(Nc3cccc(Br)c3)ncn2)cc1)N1CCN(C(=O)c2ccccc2F)CC1` are above 500 µM and above 500 µM. Consider `O=C(c1ccc(-c2cc(Nc3cccc(F)c3)ncn2)cc1)N1CCN(C(=O)c2ccccc2F)CC1`, for which the values for the IC50 in the assay on K562 and at Bcr/Abl fusion protein were 17.8 µM and 0.017 µM, respectively.
